# Test results taken from ChEMBL document CHEMBL3120107, “Cytotoxic cardiac glycosides and coumarins from Antiaris toxicaria” (2014).
# Tests used:
# [1] = test system: PC-3; assay: Cytotoxicity against human PC3 cells assessed as growth inhibition after 72 hrs by SRB assay; assay type: functional; conditions: Homo sapiens, PC-3, 72 h; read-out: ED50 (the source's name)
# Outline: (§1)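 Sulforhodamine B assay run by NCI-validated procedure. Cells grown at 37 °C under humidified 5% CO2 in RPMI-1640 with 25 mM HEPES, […] (w/v) sodium bicarbonate, 10% (v/v) FBS and 100 μg/mL kanamycin. Compounds came from DMSO stocks, with final DMSO ≤ 1% (v/v). Continuous exposure for 72 h. ED50 (μg/mL, 50% cell-number reduction) interpolated from dose-response data. Triplicate tests. Doxorubicin served as positive control.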
# [2] = Cytotoxicity against human […] cells assessed as growth inhibition after 72 hrs by SRB assay; assay type: functional; conditions: Homo sapiens, HCT9, 72 h; read-out: ED50 (the source's name); outline: as §1
# [3] = test system: 1A9; assay: Cytotoxicity against human 1A9 cells assessed as growth inhibition after 72 hrs by SRB assay; assay type: functional; conditions: Homo sapiens, 1A9, 72 h; read-out: ED50 (the source's name); outline: as §1
# [4] = test system: CAKI-1; assay: Cytotoxicity against human CAKI-1 cells assessed as growth inhibition after 72 hrs by SRB assay; assay type: functional; conditions: Homo sapiens, CAKI-1, 72 h; read-out: ED50 (the source's name); outline: as §1
# [5] = test system: A549; assay: Cytotoxicity against human A549 cells assessed as growth inhibition after 72 hrs by SRB assay; assay type: functional; conditions: Homo sapiens, A549, 72 h; read-out: ED50 (the source's name); outline: as §1
# [6] = test system: SK-MEL-2; assay: Cytotoxicity against human SK-MEL-2 cells assessed as growth inhibition after 72 hrs by SRB assay; assay type: functional; conditions: Homo sapiens, SK-MEL-2, 72 h; read-out: ED50 (the source's name); outline: as §1
# [7] = test system: MCF7; assay: Cytotoxicity against human MCF7 cells assessed as growth inhibition after 72 hrs by SRB assay; assay type: functional; conditions: Homo sapiens, MCF7, 72 h; read-out: ED50 (the source's name); outline: as §1
# [8] = Cytotoxicity against human U87MG cells assessed as growth inhibition after 72 hrs by SRB assay; assay type: functional, U-87MG ATCC; conditions: Homo sapiens, U-87 MG, 72 h; read-out: ED50 (the source's name); outline: as §1
# [9] = Cytotoxicity against human KBVIN cells assessed as growth inhibition after 72 hrs by SRB assay; assay type: functional; conditions: Homo sapiens, KBVIN, 72 h; read-out: ED50 (the source's name); outline: as §1
# [10] = test system: KB; assay: Cytotoxicity against human KB cells assessed as growth inhibition after 72 hrs by SRB assay; assay type: functional; conditions: Homo sapiens, KB, 72 h; read-out: ED50 (the source's name); outline: as §1
compound,measurement,setting,value
CO[C@H]1[C@@H](O[C@H]2CC[C@]3(C=O)[C@H]4CC[C@]5(C)[C@@H](C6=CC(=O)OC6)CC[C@]5(O)[C@@H]4CC[C@]3(O)C2)O[C@H](C)[C@@H](O)[C@H]1O (stereo in doubt; 23) [STROPHATHOJAVOSIDE],EC50,[1],0.063 µg/mL
same,EC50,[2],0.085 µg/mL
same,EC50,[3],0.013 µg/mL
same,EC50,[4],0.014 µg/mL
same,EC50,[5],0.015 µg/mL
same,EC50,[6],0.063 µg/mL
same,EC50,[7],0.024 µg/mL
same,EC50,[8],0.043 µg/mL
same,EC50,[9],0.05 µg/mL
same,EC50,[10],0.081 µg/mL
C[C@H]1O[C@H](O[C@H]2CC[C@]3(C=O)[C@H]4C[C@@H](O)[C@]5(C)[C@@H](C6=CC(=O)OC6)CC[C@]5(O)[C@@H]4CC[C@]3(O)C2)[C@H](O)[C@H](O)[C@H]1O,EC50,[1],0.0044 µg/mL
same,EC50,[2],0.15 µg/mL
same,EC50,[3],0.058 µg/mL
same,EC50,[4],0.072 µg/mL
same,EC50,[5],0.059 µg/mL
same,EC50,[6],0.13 µg/mL
same,EC50,[7],0.1 µg/mL
same,EC50,[8],0.017 µg/mL
same,EC50,[9],0.15 µg/mL
same,EC50,[10],0.14 µg/mL
C[C@H]1O[C@H](O[C@H]2CC[C@]3(C=O)[C@H]4CC[C@]5(C)[C@@H](C6=CC(=O)OC6)CC[C@]5(O)[C@@H]4CC[C@]3(O)C2)[C@H](O)[C@H](O[C@@H]2O[C@H](CO)[C@@H](O)[C@H](O)[C@H]2O)[C@@H]1O [GLUCOSTROPHALLOSIDE],EC50,[1],0.084 µg/mL
same,EC50,[2],0.13 µg/mL
same,EC50,[3],0.057 µg/mL
same,EC50,[4],0.065 µg/mL
same,EC50,[5],0.038 µg/mL
same,EC50,[6],0.12 µg/mL
same,EC50,[7],0.096 µg/mL
same,EC50,[8],0.15 µg/mL
same,EC50,[9],0.083 µg/mL
same,EC50,[10],0.12 µg/mL
C[C@@H]1O[C@H](O[C@H]2CC[C@]3(C)[C@H]4CC[C@]5(C)[C@@H](C6=CC(=O)OC6)CC[C@]5(O)[C@@H]4CC[C@]3(O)C2)[C@H](O)[C@H](O)[C@H]1O [PERIPLORHAMNOSIDE],EC50,[1],0.021 µg/mL
same,EC50,[2],0.044 µg/mL
same,EC50,[3],0.012 µg/mL
same,EC50,[4],0.014 µg/mL
same,EC50,[5],0.012 µg/mL
same,EC50,[6],0.017 µg/mL
same,EC50,[7],0.018 µg/mL
same,EC50,[8],0.082 µg/mL
same,EC50,[9],0.02 µg/mL
same,EC50,[10],0.054 µg/mL
C[C@@H]1O[C@H](O[C@H]2CC[C@]3(CO)[C@H]4CC[C@]5(C)[C@@H](C6=CC(=O)OC6)CC[C@]5(O)[C@@H]4CC[C@]3(O)C2)[C@H](O)[C@H](O)[C@H]1O [CONVALLATOXOL],EC50,[1],0.013 µg/mL
same,EC50,[2],0.02 µg/mL
same,EC50,[3],0.0076 µg/mL
same,EC50,[4],0.0061 µg/mL
same,EC50,[5],0.004 µg/mL
same,EC50,[6],0.014 µg/mL
same,EC50,[7],0.012 µg/mL
same,EC50,[8],0.036 µg/mL
same,EC50,[9],0.014 µg/mL
same,EC50,[10],0.025 µg/mL
CC1(C)Oc2ccc3ccc(=O)oc3c2[C@@H](O[C@@H]2O[C@H](CO)[C@@H](O)[C@H](O)[C@H]2O)[C@@H]1O,EC50,[5],1.2 µg/mL
same,EC50,[7],3.1 µg/mL
same,EC50,[8],7.4 µg/mL
same,EC50,[9],4.1 µg/mL
same,EC50,[10],5.8 µg/mL
C[C@@H]1O[C@@H](O[C@H]2CC[C@]3(C=O)[C@H]4CC[C@]5(C)[C@@H](C6=CC(=O)OC6)CC[C@]5(O)[C@@H]4CC[C@]3(O)C2)[C@H](O)[C@H](O)[C@H]1O [CONVALLATOXIN],EC50,[1],0.094 µg/mL
same,EC50,[2],0.0014 µg/mL
same,EC50,[3],0.03 µg/mL
same,EC50,[4],0.0031 µg/mL
same,EC50,[5],0.0027 µg/mL
same,EC50,[6],0.0013 µg/mL
same,EC50,[7],0.0065 µg/mL
same,EC50,[8],0.014 µg/mL
same,EC50,[9],0.013 µg/mL
same,EC50,[10],0.014 µg/mL
C[C@H]1O[C@@H](O[C@H]2CC[C@]3(C)[C@H]4CC[C@]5(C)[C@@H](C6=CC(=O)OC6)CC[C@]5(O)[C@@H]4CC[C@]3(O)C2)[C@H](O)[C@H](O)[C@H]1O [ANTIAROSIDE A],EC50,[1],0.078 µg/mL
same,EC50,[2],0.09 µg/mL
same,EC50,[3],0.02 µg/mL
same,EC50,[4],0.018 µg/mL
same,EC50,[5],0.044 µg/mL
same,EC50,[6],0.073 µg/mL
same,EC50,[7],0.063 µg/mL
same,EC50,[8],0.15 µg/mL
same,EC50,[9],0.068 µg/mL
same,EC50,[10],0.0097 µg/mL
C[C@@H]1O[C@H](O[C@H]2CC[C@@]3(C=O)[C@H](CC[C@@H]4[C@@H]3CC[C@]3(C)[C@@H](C5=CC(=O)OC5)CC[C@]43O)C2)[C@H](O)[C@H](O)[C@H]1O [MALAYOSIDE],EC50,[1],0.11 µg/mL
same,EC50,[2],0.18 µg/mL
same,EC50,[3],0.076 µg/mL
same,EC50,[4],0.073 µg/mL
same,EC50,[5],0.08 µg/mL
same,EC50,[6],0.62 µg/mL
same,EC50,[7],0.19 µg/mL
same,EC50,[8],0.37 µg/mL
same,EC50,[9],0.32 µg/mL
same,EC50,[10],0.3 µg/mL
C[C@H]1O[C@@H](O[C@H]2CC[C@]3(C=O)[C@H]4CC[C@]5(C)[C@@H](C6=CC(=O)OC6)CC[C@]5(O)[C@@H]4CC[C@]3(O)C2)[C@H](O)[C@H](O)[C@H]1O[C@@H]1O[C@H](CO)[C@@H](O)[C@H](O)[C@H]1O,EC50,[1],0.6 µg/mL
same,EC50,[2],0.94 µg/mL
same,EC50,[3],0.53 µg/mL
same,EC50,[4],0.51 µg/mL
same,EC50,[5],0.12 µg/mL
same,EC50,[6],0.16 µg/mL
same,EC50,[7],0.58 µg/mL
same,EC50,[8],1.9 µg/mL
same,EC50,[9],1.7 µg/mL
same,EC50,[10],1.5 µg/mL
